In ChEMBL document CHEMBL4689842, “EUbOPEN Chemogenomics Library wave 1” (2021):

Legend:
[1] = system: U2OS; assay: Multiplex assay against U2OS; format: toxicity, cell-based; conditions: human
Procedure, shortened: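 On a CQ1 microscope at 37°C and 5% CO2, live cells were imaged after compound addition. They had been stained at seeding with Hoechst33342, BioTracker Green Microtubule Cytoskeleton Dye, MitoTracker Red and Annexin V Alexa Fluor 680. CellPathfinder machine-learning gating assigned cells to Hoechst high-intensity objects or normal cells, normal cells to healthy, pyknosed or fragmented nuclei, and pyknosed cells to mitotic or apoptotic. Tubulin, mitochondrial-mass and membrane-permeability phenotypes are per cents of healthy-nucleus cells.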

[2] = system: Fibroblast; assay: Incucyte cell viability with human fibroblast; format: toxicity, cell-based; conditions: 10 µM, compound concentration 10 uM; further: filed as whole numbers so only -1 and 0 and 1 occur
[3] = 12 h, 1 µM, compound concentration 1 uM, replicate 1
[4] = 12 h, 1 µM, compound concentration 1 uM, replicate 2
[5] = 12 h, 10 µM, compound concentration 10 uM, replicate 1
[6] = 12 h, 10 µM, compound concentration 10 uM, replicate 2
[7] = 24 h, 1 µM, compound concentration 1 uM, replicate 1
[8] = 24 h, 1 µM, compound concentration 1 uM, replicate 2
[9] = 24 h, 10 µM, compound concentration 10 uM, replicate 1
[10] = 24 h, 10 µM, compound concentration 10 uM, replicate 2
[11] = 48 h, 1 µM, compound concentration 1 uM, replicate 1
[12] = 48 h, 1 µM, compound concentration 1 uM, replicate 2
[13] = 48 h, 10 µM, compound concentration 10 uM, replicate 1
[14] = 48 h, 10 µM, compound concentration 10 uM, replicate 2

For `CCCc1cc(C)[nH]c(=O)c1CNC(=O)c1cc(-c2ccc(N3CCN(C(C)C)CC3)nc2)cc2c1cnn2C(C)C`, the “Population Apoptotic (%)” value [1, 3] was 64%, the “Population Fragmented Nuclei (%)” value [1, 3] was 21% and the “Population Healthy Nuclei (%)” value [1, 3] was 53%. For the same molecule, the “Population Hoechst High Intensity Objects (%)” value [1, 3] was 15%, the “Population Membrane Permeable-Phenotype (%)” value [1, 3] was 13% and the “Population Mitochondria Different-Phenotype (%)” value [1, 3] was 81%. The “Population Mitotic Cells (%)” value [1, 3] was 35%, the “Population Normal (%)” value [1, 3] was 84% and the “Population Pyknosed Nuclei (%)” value [1, 3] was 24%. The “Population Tubulin-Different-Phenotype (%)” value [1, 3] was 81%, the “Total Cell Count” value [1, 3] was 124 and the “Population Apoptotic (%)” value [1, 4] was 20%. For the same molecule, the “Population Fragmented Nuclei (%)” value [1, 4] was 19%, the “Population Healthy Nuclei (%)” value [1, 4] was 70% and the “Population Hoechst High Intensity Objects (%)” value [1, 4] was 10%. The “Population Membrane Permeable-Phenotype (%)” value [1, 4] was 8%, the “Population Mitochondria Different-Phenotype (%)” value [1, 4] was 91% and the “Population Mitotic Cells (%)” value [1, 4] was 80%. The “Population Normal (%)” value [1, 4] was 89%, the “Population Pyknosed Nuclei (%)” value [1, 4] was 9% and the “Population Tubulin-Different-Phenotype (%)” value [1, 4] was 94%. For the same molecule, the “Total Cell Count” value [1, 4] was 56, the “Population Apoptotic (%)” value [1, 5] was 70% and the “Population Fragmented Nuclei (%)” value [1, 5] was 24%. For the same molecule, the “Population Healthy Nuclei (%)” value [1, 5] was 49%, the “Population Hoechst High Intensity Objects (%)” value [1, 5] was 8% and the “Population Membrane Permeable-Phenotype (%)” value [1, 5] was 64%. For the same molecule, the “Population Mitotic Cells (%)” value [1, 5] was 29%, the “Population Normal (%)” value [1, 5] was 91% and the “Population Pyknosed Nuclei (%)” value [1, 5] was 26%. The “Population Tubulin-Different-Phenotype (%)” value [1, 5] was 98%, the “Total Cell Count” value [1, 5] was 82 and the “Population Apoptotic (%)” value [1, 6] was 85%. The “Population Fragmented Nuclei (%)” value [1, 6] was 13%, the “Population Healthy Nuclei (%)” value [1, 6] was 47% and the “Population Hoechst High Intensity Objects (%)” value [1, 6] was 5%. The “Population Membrane Permeable-Phenotype (%)” value [1, 6] was 79%, the “Population Mitochondria Different-Phenotype (%)” value [1, 6] was 100% and the “Population Mitotic Cells (%)” value [1, 6] was 14%. The “Population Normal (%)” value [1, 6] was 94%, the “Population Pyknosed Nuclei (%)” value [1, 6] was 38% and the “Population Tubulin-Different-Phenotype (%)” value [1, 6] was 100%. The “Total Cell Count” value [1, 6] was 57, the “Population Apoptotic (%)” value [1, 7] was 71% and the “Population Fragmented Nuclei (%)” value [1, 7] was 18%. For the same molecule, the “Population Healthy Nuclei (%)” value [1, 7] was 60%, the “Population Hoechst High Intensity Objects (%)” value [1, 7] was 13% and the “Population Membrane Permeable-Phenotype (%)” value [1, 7] was 20%. For the same molecule, the “Population Mitochondria Different-Phenotype (%)” value [1, 7] was 89%, the “Population Mitotic Cells (%)” value [1, 7] was 28% and the “Population Normal (%)” value [1, 7] was 86%. For the same molecule, the “Population Pyknosed Nuclei (%)” value [1, 7] was 21%, the “Population Tubulin-Different-Phenotype (%)” value [1, 7] was 79% and the “Total Cell Count” value [1, 7] was 132. The “Population Apoptotic (%)” value [1, 8] was 33%, the “Population Fragmented Nuclei (%)” value [1, 8] was 20% and the “Population Healthy Nuclei (%)” value [1, 8] was 51%. For the same molecule, the “Population Hoechst High Intensity Objects (%)” value [1, 8] was 10%, the “Population Membrane Permeable-Phenotype (%)” value [1, 8] was 10% and the “Population Mitochondria Different-Phenotype (%)” value [1, 8] was 78%. For the same molecule, the “Population Mitotic Cells (%)” value [1, 8] was 66%, the “Population Normal (%)” value [1, 8] was 90% and the “Population Pyknosed Nuclei (%)” value [1, 8] was 27%. The “Population Tubulin-Different-Phenotype (%)” value [1, 8] was 82%, the “Total Cell Count” value [1, 8] was 53 and the “Population Apoptotic (%)” value [1, 9] was 88%. For the same molecule, the “Population Fragmented Nuclei (%)” value [1, 9] was 23%, the “Population Healthy Nuclei (%)” value [1, 9] was 36% and the “Population Membrane Permeable-Phenotype (%)” value [1, 9] was 80%. For the same molecule, the “Population Mitotic Cells (%)” value [1, 9] was 11%, the “Population Pyknosed Nuclei (%)” value [1, 9] was 39% and the “Total Cell Count” value [1, 9] was 75. The “Population Apoptotic (%)” value [1, 10] was 91%, the “Population Fragmented Nuclei (%)” value [1, 10] was 8% and the “Population Healthy Nuclei (%)” value [1, 10] was 48%. For the same molecule, the “Population Hoechst High Intensity Objects (%)” value [1, 10] was 9%, the “Population Membrane Permeable-Phenotype (%)” value [1, 10] was 85% and the “Population Mitochondria Different-Phenotype (%)” value [1, 10] was 100%. The “Population Mitotic Cells (%)” value [1, 10] was 8%, the “Population Normal (%)” value [1, 10] was 90% and the “Population Pyknosed Nuclei (%)” value [1, 10] was 42%. For the same molecule, the “Population Tubulin-Different-Phenotype (%)” value [1, 10] was 100%, the “Total Cell Count” value [1, 10] was 60 and the “Population Apoptotic (%)” value [1, 11] was 70%. For the same molecule, the “Population Fragmented Nuclei (%)” value [1, 11] was 23%, the “Population Healthy Nuclei (%)” value [1, 11] was 56% and the “Population Hoechst High Intensity Objects (%)” value [1, 11] was 10%. For the same molecule, the “Population Membrane Permeable-Phenotype (%)” value [1, 11] was 18%, the “Population Mitochondria Different-Phenotype (%)” value [1, 11] was 83% and the “Population Mitotic Cells (%)” value [1, 11] was 29%. For the same molecule, the “Population Normal (%)” value [1, 11] was 89%, the “Population Pyknosed Nuclei (%)” value [1, 11] was 20% and the “Population Tubulin-Different-Phenotype (%)” value [1, 11] was 77%. The “Total Cell Count” value [1, 11] was 142, the “Population Apoptotic (%)” value [1, 12] was 46% and the “Population Fragmented Nuclei (%)” value [1, 12] was 22%. The “Population Healthy Nuclei (%)” value [1, 12] was 59%, the “Population Hoechst High Intensity Objects (%)” value [1, 12] was 12% and the “Population Membrane Permeable-Phenotype (%)” value [1, 12] was 27%. For the same molecule, the “Population Mitochondria Different-Phenotype (%)” value [1, 12] was 72%, the “Population Mitotic Cells (%)” value [1, 12] was 53% and the “Population Normal (%)” value [1, 12] was 87%. For the same molecule, the “Population Pyknosed Nuclei (%)” value [1, 12] was 18%, the “Population Tubulin-Different-Phenotype (%)” value [1, 12] was 74% and the “Total Cell Count” value [1, 12] was 65. For the same molecule, the “Population Apoptotic (%)” value [1, 13] was 95%, the “Population Fragmented Nuclei (%)” value [1, 13] was 26% and the “Population Healthy Nuclei (%)” value [1, 13] was 15%. For the same molecule, the “Population Hoechst High Intensity Objects (%)” value [1, 13] was 14%, the “Population Membrane Permeable-Phenotype (%)” value [1, 13] was 89% and the “Population Mitochondria Different-Phenotype (%)” value [1, 13] was 100%. For the same molecule, the “Population Mitotic Cells (%)” value [1, 13] was 4%, the “Population Normal (%)” value [1, 13] was 85% and the “Population Pyknosed Nuclei (%)” value [1, 13] was 57%. For the same molecule, the “Population Tubulin-Different-Phenotype (%)” value [1, 13] was 100%, the “Total Cell Count” value [1, 13] was 95 and the “Population Apoptotic (%)” value [1, 14] was 100%. The “Population Fragmented Nuclei (%)” value [1, 14] was 13%, the “Population Healthy Nuclei (%)” value [1, 14] was 37% and the “Population Hoechst High Intensity Objects (%)” value [1, 14] was 16%. The “Population Membrane Permeable-Phenotype (%)” value [1, 14] was 96%, the “Population Mitotic Cells (%)” value [1, 14] was 0% and the “Population Normal (%)” value [1, 14] was 83%. For the same molecule, the “Population Pyknosed Nuclei (%)” value [1, 14] was 49%, the “Total Cell Count” value [1, 14] was 82 and the “Growth Rate” value ([2]; 0 h, replicate number 2, timepoint 0 hours) was 0. For the same molecule, the “Growth Rate” value ([2]; 6 h, replicate number 1, timepoint 6 hours) was 0, the “Growth Rate” value ([2]; 12 h, replicate number 1, timepoint 12 hours) was 0 and the “Growth Rate” value ([2]; 12 h, replicate number 2, timepoint 12 hours) was 1. For the same molecule, the “Growth Rate” value ([2]; 18 h, replicate number 1, timepoint 18 hours) was 0 and the “Growth Rate” value ([2]; 24 h, replicate number 1, timepoint 24 hours) was 0.
